In the library only some 2.1% were active in any assay of this set; here they are far more common.
Autophagy mod: modulators of autophagy; AID 463193; 190,000 compounds, 0.98% hits; calls only at 10 µM (by protocol); MEF GFP-LC3 puncta imaging; test concentration mostly 10 µM;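 active = percentage of spot-positive cells more than 3 SD above its plate mean, without a fluorescence outlier flag or 80% toxicity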;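 also: spot-positive cell cutoff set from DMSO-treated cells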
Ins promoter up: MIN6 insulin promoter up-regulation; MIN6 insulin promoter-GFP reporter, high-content imaging; stronger effect = higher value; 190,000 compounds, 0.3% hits; z-score at 5 µM; AID 1625;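 active = z-score above 3 at 5 µM with at least 500 cells counted in the well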
Dynein cargo inh: blocks dynein driven cargo transport along microtubules | 3617.4 mouse cells, GR-EGFP nuclear translocation imaging; test concentration mostly 20 µM; stimulated with dexamethasone, 1 µM; stronger effect = lower value | z-score, hits read low | 220,000 compounds, 0.47% hits | AID 1381;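 active = plate z-score of nuclear minus cytoplasmic receptor signal below a set negative limit, without overly bright fluorescence or cell loss, cut at about -3.5 in these data, passing the limit was not always enough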;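 also: z-score of nuclear minus cytoplasmic ring GR-EGFP intensity difference per well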
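Schedule: 48 h induction, then 1 h compound, then 30 min agonist, 37 °C. Buffer or medium: tetracycline-free induction medium containing charcoal-stripped FBS. Reagent: 1.0 µM final dexamethasone stimulus. Evaluation: nuclear versus cytoplasmic GR-EGFP signal, averaged per well. Signal: high-content fluorescence imaging after fixation.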
INS promoter inh: TRM-6 insulin promoter activity inhibition; AID 1273; TRM-6 cells (human fetal islet line), insulin promoter-eGFP reporter, imaging; reporter expression induced with tamoxifen; inhibition, % at 2 µM; 130,000 compounds, 0.9% hits;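 active = inhibition above the mean plus 3 SD, with well images judged a real hit on visual review, cut at about 60% in these data, passing the limit was not always enough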
PERK inhibitor: human PERK inhibition, primary cell-based screen. Q9NZJ5. CHO PERK-DD fusion, SEAP luminescence translation reporter. inhibition, % at 5.6 µM. 220,000 compounds, 0.17% hits;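 active = inhibition above the mean inhibition of all tested compounds plus 3 SD, set separately per screening campaign, cut at about 2.9% in these data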;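 also: PERK kinase domain activated by AP20187 dimerizer at 100 nM; 0% = DMSO with dimerizer and 100% = rapamycin at 8.4 µM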
Target sequence (Q9NZJ5 whole entry, looked up, the tested form may be a part): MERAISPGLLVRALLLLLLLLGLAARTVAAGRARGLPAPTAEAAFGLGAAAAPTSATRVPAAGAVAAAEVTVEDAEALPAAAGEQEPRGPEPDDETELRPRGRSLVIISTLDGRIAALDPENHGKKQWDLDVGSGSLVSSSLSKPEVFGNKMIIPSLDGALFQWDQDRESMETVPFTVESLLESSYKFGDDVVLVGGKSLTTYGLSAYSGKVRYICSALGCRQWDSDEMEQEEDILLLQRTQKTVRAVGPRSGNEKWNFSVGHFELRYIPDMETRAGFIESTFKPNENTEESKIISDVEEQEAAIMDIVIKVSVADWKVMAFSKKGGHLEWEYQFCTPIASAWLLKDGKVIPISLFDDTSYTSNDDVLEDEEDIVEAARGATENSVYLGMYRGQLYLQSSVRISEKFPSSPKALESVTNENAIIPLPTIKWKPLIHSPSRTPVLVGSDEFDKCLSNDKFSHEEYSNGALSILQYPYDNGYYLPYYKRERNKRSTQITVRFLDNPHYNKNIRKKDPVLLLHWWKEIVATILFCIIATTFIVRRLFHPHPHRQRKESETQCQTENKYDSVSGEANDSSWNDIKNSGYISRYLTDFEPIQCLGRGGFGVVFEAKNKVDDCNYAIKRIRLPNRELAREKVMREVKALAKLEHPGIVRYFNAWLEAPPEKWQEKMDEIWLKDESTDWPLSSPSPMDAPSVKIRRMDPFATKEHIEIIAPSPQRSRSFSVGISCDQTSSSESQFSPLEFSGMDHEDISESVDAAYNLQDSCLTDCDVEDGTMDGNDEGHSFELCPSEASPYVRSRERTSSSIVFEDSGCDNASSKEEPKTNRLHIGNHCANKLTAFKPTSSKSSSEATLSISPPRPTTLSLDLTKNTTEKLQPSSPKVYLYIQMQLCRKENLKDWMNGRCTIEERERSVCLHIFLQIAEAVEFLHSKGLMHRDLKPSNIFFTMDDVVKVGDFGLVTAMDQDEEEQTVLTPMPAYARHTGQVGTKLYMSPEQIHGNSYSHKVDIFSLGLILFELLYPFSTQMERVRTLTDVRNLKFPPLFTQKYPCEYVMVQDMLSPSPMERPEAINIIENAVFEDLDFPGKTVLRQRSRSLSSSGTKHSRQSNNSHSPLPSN
* marks the source's active call; other numbers are inactive results; i = inactive; ? = inconclusive; · = no result given; + = active, no number.

SMILES | Autophagy mod | Ins promoter up | Dynein cargo inh | INS promoter inh | PERK inhibitor
Cc1nc2ccccc2c2c1CC(C(C)(Cl)Br)O2 (stereo not given) | · | ? | -0.279 | · | -2.2
Cc1ccc(O)c(CC(C)C)n1 | i | 0.91 | 0.367 | 84.4* | 1.7
CCOc1ccc(-n2ccnc2SCC(=O)Nc2nnc(CC)s2)cc1 | i | -0.58 | -1.55 | 81.8* | -0.7
Cc1cc(S(=O)(=O)N2CCCC2)ccc1OCC(=O)N1CCOCC1 | i | -0.13 | 0.247 | 77.8* | -0.2
CC(Sc1nnc(-c2ccc(O)cc2)o1)C(=O)Nc1cccc2ccccc12 (stereo not given) | i | 0.11 | 4.26 | 77.4* | 0.1
COc1cc(C2c3c(oc4ccccc4c3=O)C(=O)N2c2nccs2)ccc1O (stereo not given) | · | 0.04 | 3.18 | · | -1.0
CCOC(=O)CNC(=O)c1cn(C)c(=O)c2cc(OC)c(OC)cc12 | i | 3.18* | -0.268 | · | 1.4
Cc1ccnn1CCC(=O)N1CCCC(CCC(=O)N2CCN(c3ccccn3)CC2)C1 (stereo not given) | i | -1.13 | -0.0443 | · | 0.8
O=C(CN1CCN(c2ccc(O)cc2)CC1)Nc1cc([N+](=O)[O-])ccc1Cl | + | 0.5 | 0.258 | · | 0.3
CCOC(=O)CNC(=O)c1cn(CC)c(=O)c2cc(OC)c(OC)cc12 | i | 1.1 | -0.817 | · | -0.1
CCCCN1C(=O)N(C)C2NC(=S)NC21 (stereo not given) | · | -0.04 | 2.63 | · | 0.3
N#Cc1c(NC(=O)C2CC(Cl)=CCC2C(=O)O)sc2c1CCCC2 (stereo not given) | i | 0.99 | -0.159 | · | 0.9
COc1ccc(C(=O)Oc2ccc3c(c2)OCO3)cc1OC | i | 0.26 | 0.61 | · | 0.5
CCc1nnc(NC(=O)CSc2nnc(COc3cccc(C)c3)o2)s1 | i | 1.15 | 1.36 | 75.0* | 1.4
N#C/C(=C\C1CC2C=CC1C2)c1nc2ccccc2[nH]1 (stereo not given) | i | 0.58 | -0.344 | 78.6* | -0.1
CCOc1ccc(C(=O)Nc2cc(C)c3c(=O)oc4ccccc4c3n2)cc1 | + | ? | -0.926 | · | 1.1
Cc1ccc(Cn2nnnc2CN2CCC(NC(=O)C(C)(C)C)CC2)cc1 | i | · | 1.62 | 41.7 | 0.4
COC(=O)[C@@H](NC(=O)Nc1cccc(OC)c1)C(C)C | i | 3.01* | 0.321 | 57.1 | 1.2
Cc1ccc(NC(=S)N(CCCN2CCCC2)Cc2cccn2Cc2ccc(Cl)cc2)cc1Cl | + | -0.26 | 0.62 | -146.2 | 0.6
COc1c2c(nc3ccccc13)OC(C(C)(O)COC(C)=O)C2 (stereo not given) | i | 3.26* | 0.127 | -80.0 | -0.2
COC(=O)C1C(O)=C(C=NC2CCCCC2)C(=O)CC1(C)C (stereo not given) | i | 1.25 | -0.623 | 50.0 | -0.9
N#C/C(=C\c1cccs1)c1nc2ccccc2[nH]1 | i | 0.05 | -0.351 | 85.2* | 0.4
O=C(NCCSCc1ccc(Cl)cc1Cl)c1ccc(CN2CCOCC2)cc1 | i | -1.73 | -0.266 | 6.7 | -0.5
Nc1nc(-c2ccc(Cl)cc2)c(N=Nc2ccc(S(=O)(=O)N3CCOCC3)cc2)s1 | i | 3.8* | 0.225 | 22.1 | 0.0
COc1ccc(-c2c(C)n([O-])c3c([n+]2=O)CCCC3)cc1OC | + | 0.83 | -0.254 | 0.0 | 0.4
SMILES | Autophagy mod | Ins promoter up | Dynein cargo inh | INS promoter inh | PERK inhibitor
CC12CCC(C(=O)N(CSC(=S)N/N=C\c3ccccc3)C1=O)C2(C)C (stereo not given) | i | · | 0.135 | 75.9* | 0.1
Cc1ccc2c(c1)c(-c1ccccc1)nc1nncn12 | i | 0.93 | -0.0946 | · | 0.0
CCCC(=O)NCCc1cc2cc(C)c(C)cc2[nH]c1=O | i | 0.12 | -0.0894 | 85.7* | 0.0
CCn1cc(C(C)(C)C)c(C#N)c1NC(C)=O | + | -0.54 | 0.165 | -35.7 | 0.3
CCC(OC(=O)c1cccs1)C(=O)NCc1ccc2c(c1)OCO2 (stereo not given) | i | 0.29 | -0.127 | -42.9 | 0.6
COc1cc(OC)cc(C(=O)Nc2ccc(-c3nc4ccccc4o3)cc2)c1 | + | -1.6 | 0.724 | · | -1.2
Cc1nnsc1C(=O)NC1CCCCC1 | i | 0.45 | -0.0896 | -14.8 | -1.1
CCOC(=O)c1sc(NC(=O)c2cccs2)cc1C | i | 0.91 | -1.28 | · | -1.0
CCc1ccc(C2CC(=O)N3CN(c4ccccc4)CSC3=C2C#N)cc1 (stereo not given) | i | 0.19 | 1.51 | · | -0.5
N#C/C(=C\c1ccc(/C=C(/C#N)c2nn(CCO)c(N)c2C#N)cc1)c1nn(CCO)c(N)c1C#N | + | · | -0.283 | · | 0.9
CC(=O)N1c2ccccc2N(Cc2ccc(C)cc2C)C(=O)C1(C)C | + | 0.22 | -1.01 | · | ·
Cc1ccc(Nc2nc3c([nH]2)c(=O)n(C)c(=O)n3C)cc1 | i | 3.32* | -1.22 | 5.9 | -0.2
CC(C)(CNS(=O)(=O)c1ccc(Cl)cc1)N1CCCCC1 | i | 3.62* | -0.62 | 0.0 | -0.3
C=C(C(=O)c1ccccc1)C(C)C(=C)C(=O)c1ccccc1 | i | 0.3 | -3.09 | · | 0.5
CCOC(=O)c1sc2nc3c(cc2c1N)COC(C)(C)C3 | i | · | -0.153 | 81.2* | 1.2
O=C(N/N=C/C=C/c1ccc2c(c1)OCO2)c1ccc([N+](=O)[O-])cc1 | i | -0.21 | -0.722 | 5.7 | 1.1
CC(=O)NC1CCN(C(=O)N2CCCC2)CC1 | + | 0.02 | 1.66 | 45.5 | 0.5
O=C(NCCCn1ccnc1)C1c2ccccc2Oc2ccccc21 | · | 0.31 | -0.616 | · | -0.3
Cc1ccc(/C(C#N)=C\c2ccc(N3CCOCC3)o2)cc1 | i | · | -2.98 | 19.4 | 1.1
CCc1nc(N[C@H](C(=O)O)C(C)C)c2oc3ccccc3c2n1 | · | 0.35 | -0.924 | · | 0.1
NS(=O)(=O)c1ccc(CCNC(=O)c2ccccc2F)cc1 | i | 0.42 | 0.437 | -115.4 | 1.2
CCOC(=O)c1ncn2c1C(=O)OC2(C)C | i | · | -1.09 | · | 0.7
Cn1c(NNC(=O)C2CCCCC2)cc(=O)n(C)c1=O | + | -0.12 | 0.546 | · | 0.5
CC(=O)N(c1ccccc1C)C1CCCC1 | i | -0.08 | -0.872 | -30.0 | 0.7
Cc1cc(NC(=O)COc2cccc(Oc3ccccc3)c2)no1 | + | 0.34 | -1.24 | 4.0 | 1.8
SMILES | Autophagy mod | Ins promoter up | Dynein cargo inh | INS promoter inh | PERK inhibitor
CC1(C)c2ccccc2N2CCC(=O)NC21/C=C/c1ccco1 (stereo not given) | i | -0.61 | -0.745 | · | 0.1
N#Cc1c(Cl)nsc1NC(=O)c1ccccc1 | + | -2.51 | 0.193 | 20.0 | -0.4
CCN(C(=O)c1cn(C)c(=O)c2cc(OC)c(OC)cc12)c1cc(C)ccc1C | i | -0.16 | 0.15 | · | 0.2
Cc1c(NC(=O)CSc2nnc(-c3cccc(Cl)c3)o2)c(=O)n(-c2ccccc2)n1C | i | -0.29 | 3.22 | 66.7 | -0.3
COc1ccc(S(=O)(=O)NCC2CCCN(C(=O)c3ccccc3)C2)cc1 (stereo not given) | i | -0.58 | 0.221 | · | 0.1
COc1cc(/C=N/NC(=O)c2ccc(-n3cccc3)cc2)ccc1O | i | -0.11 | 2.41 | 71.4* | 0.3
